Screening data from PubChem BioAssay.
A selection: hits, their analogues and other compounds. The true share with any hit is near 2.2%.
PfM18AAP inh-1 = blocks P. falciparum M18 aspartyl aminopeptidase. recombinant PfM18AAP, H-Glu-NHMec fluorogenic cleavage. inhibition, % at 7.35 µM. actives 1.2% (n = 290,000). AID 1822;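 active = inhibition above the campaign mean inhibition over all tested compounds plus 3 SD, cut at about 28% in these data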;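 note: 0% = plate median of test compound wells and 100% = 2 mM ZnCl2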
PfG6PD inh = PfG6PD (Plasmodium falciparum) enzyme inhibition; actives 0.78% (n = 350,000); AID 504690; PfGluPho enzyme, NADPH resazurin-diaphorase fluorescence; inhibition, % at 20 µM;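 active = inhibition reaching at least a set limit at 20 µM in the primary screen, cut at about 59% in these data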;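 note: 0% = DMSO wells with substrate and 100% = DMSO wells lacking glucose-6-phosphate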
HKDC1 inhibitor = HKDC1 (human) hexokinase inhibition; recombinant HKDC1, G6PDH/diaphorase resazurin coupled fluorescence; inhibition, % at 20 µM; actives 0.16% (n = 340,000); AID 493160; Q2TB90;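 active = inhibition above about 35% when tested at 20 µM, limit read from the data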;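 note: plate controls were DMSO wells with enzyme for no effect and DMSO wells lacking enzyme for full effect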
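Test system: recombinant HKDC1 (HK5) hexokinase enzyme, produced in-house; Amount: enzyme 5 µg/mL final; Buffer or medium: Tris pH 8.0 buffer with MgCl2, Tween-20, BSA, BME; Reagent: glucose and ATP substrates; Doses: 20 µM test compound, 1% DMSO; Incubation: 90 min reaction incubation at room temperature, dark; Detection: resorufin fluorescence at 613 nm.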
Neddyl block = cullin neddylation inhibition; inhibition, % at 25 µM; AID 651699; TR-FRET cullin neddylation, biochemical; P61081+Q13564; actives 0.58% (n = 360,000); in the data active = inhibition above about 36%
PfM18AAP inh-2 = PfM18AAP inhibition, confirmation; recombinant PfM18AAP, H-Glu-NHMec fluorogenic cleavage; AID 2170; actives 28% (n = 2,400); inhibition, % at 7.35 µM; shares compounds with PfM18AAP inh-1;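 active = mean inhibition over replicate wells above the hit cutoff set for the earlier primary screen, cut at about 29% in these data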;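 note: 0% = median of test compound wells and 100% = 2 mM ZnCl2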
CTSL1 counter = counter-screen for PFM18AAP inhibitors: confirmation of human cathepsin L inhibitors. shares compounds with PfM18AAP inh-1. purified cathepsin L1, Z-Leu-Arg-MCA fluorescence. inhibition, % at 5.96 µM. 2,400 tested, under 10 active;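 active = average inhibition across replicates above the hit cutoff set in the earlier primary screen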;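 note: 0% = median of test compound wells and 100% = Z-Phe-Ala-diazomethylketone 1 µM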
Target sequence (P07711 whole entry, looked up): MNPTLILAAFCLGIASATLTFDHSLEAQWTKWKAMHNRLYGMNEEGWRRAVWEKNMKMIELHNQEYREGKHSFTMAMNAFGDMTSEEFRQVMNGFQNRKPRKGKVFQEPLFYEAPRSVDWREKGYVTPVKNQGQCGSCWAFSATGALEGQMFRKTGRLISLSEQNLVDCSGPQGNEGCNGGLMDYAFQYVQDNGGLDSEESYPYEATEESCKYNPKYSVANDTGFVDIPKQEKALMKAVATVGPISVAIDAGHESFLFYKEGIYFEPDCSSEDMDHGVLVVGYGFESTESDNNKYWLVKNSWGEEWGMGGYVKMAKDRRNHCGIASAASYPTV
HKDC1 act conf = HKDC1 (human) activation, single-dose confirmed | shares compounds with HKDC1 inhibitor | recombinant HKDC1, G6PDH/diaphorase resazurin fluorescence; hits give low values | inhibition, % at 20 µM | actives 14% (n = 740) | AID 504708;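 active = inhibition at or below a set negative limit, negative inhibition meaning the enzyme was activated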
PfG6PD confirm = confirmation of Plasmodium falciparum G6PD inhibitors | shares compounds with PfG6PD inh | recombinant PfGluPho, NADPH-diaphorase-resazurin fluorescence | inhibition, % at 20 µM | actives 34% (n = 2,400) | AID 504753;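 active = inhibition of at least 50% at 20 µM in any single replicate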;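 note: 0% = DMSO with substrate and 100% = DMSO lacking glucose-6-phosphate substrate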
Diaphorase 10uM = diaphorase inhibition or oxidation at 10 uM NADPH. shares compounds with PfG6PD inh. diaphorase-coupled resazurin reduction, fluorescence, NADPH 10 uM. inhibition, % at 20 µM. actives 39% (n = 820). AID 504862;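 active = average inhibition reaching 50% or more with the compound at 20 µM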;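 note: resorufin red fluorescence formed as diaphorase reduces resazurin using NADPH; 0% = DMSO with enzyme and 100% = DMSO without enzyme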
Diaph ctr 30uM = inhibits diaphorase or oxidizes, flagging false PfG6PD hits; shares compounds with PfG6PD inh; Diaphorase/resazurin coupled assay, resorufin fluorescence, 30 uM NADPH; inhibition, % at 20 µM; actives 29% (n = 820);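 active = inhibition averaging 50% or more, tested at 20 µM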;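 note: 0% = DMSO with enzyme and 100% = DMSO wells lacking diaphorase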
The depositor's hits bear a star; . = no result given.

SMILES	PfM18AAP inh-1	PfG6PD inh	HKDC1 inhibitor	Neddyl block	PfM18AAP inh-2	CTSL1 counter	PfG6PD confirm	Diaphorase 10uM	Diaph ctr 30uM	others
CCCc1cc(=O)oc2cc(C)cc(OCC(=O)Nc3ccc(CN4CCOCC4)cc3)c12	-1.9	-5.2	10.6	.	.	.	.	.	.
COc1ccc(S(=O)(=O)Nc2cc(SCC(=O)O)c(O)c3ccccc23)cc1	32.7*	110.4*	57.1*	-40.2	-0.3	-1.8	95.8*	42.5	33.4	HKDC1 act conf=47.2
Cc1cc(C)c2c(=O)n(CC(=O)N3CCC(N4CCCCC4)CC3)sc2n1	42.9*	80.2*	-7.9	6.4	2.1	4.1	62.7*	-2.1	1.8
CCCNC(=O)Cn1sc2nc(C)cc(C)c2c1=O	58.1*	81.3*	-1.7	-9.8	30.4*	0.9	68.3*	-32.3	-23.1
CC(NC(=O)c1sc2cc([N+](=O)[O-])ccc2c1Cl)C(C)(C)C (stereo unspecified)	38.2*	97.3*	-76.1	-19.4	30.8*	1.6	70.0*	0.3	-2.6	HKDC1 act conf=-39.3*
Oc1ccccc1/C=N/N1CCCCC1	2.2	3.8	-3.9	8.7	.	.	.	.	.
Cc1cccc(N/N=C/c2ccc(O)c(O)c2O)c1	36.1*	84.2*	14.4	2.9	17.2	1.8	43.5	.	.
CCOc1ccc(C(=O)Nc2cc3c(cc2N2CCCC2)n(CC)c(=O)n3CC)cc1OCC	19.0	32.5	6.5	.	.	.	.	.	.
O=C(CN1CCN(c2ccccn2)CC1)Nc1ccc(F)cc1F	1.7	-14.4	0.7	2.9	.	.	.	.	.
CC(=O)Oc1ccc(-c2csnn2)cc1	3.2	7.1	2.5	-1.7	.	.	.	.	.
O=C(c1cccc(S(=O)(=O)N2CCc3ccccc3C2)c1)N1CCN(c2ccc(O)cc2)CC1	35.6*	65.9*	11.4	2.1	-4.8	4.2	25.7	.	.
CN1CCc2cccc3c2C1Cc1ccc(O)c(O)c1-3 (stereo unspecified)	74.8*	64.0*	4.0	13.7	73.7*	-8.7	46.3	.	.
O=C(COC(=O)c1cnccn1)c1ccc([N+](=O)[O-])cc1	39.8*	78.8*	-4.2	-37.7	-0.4	-0.1	67.5*	7.2	-17.4
O=[N+]([O-])c1ccc(N2CCN(c3ccc(O)cc3)CC2)cn1	40.5*	62.1*	5.4	-30.2	1.8	-1.2	38.2	.	.
CN1CCN(C(=O)c2sc(=S)n(-c3ccccc3)c2N)CC1	49.2*	82.3*	-5.4	-22.4	17.1	6.4	83.4*	19.2	-7.3
Cc1noc(C)c1-c1ccc(C(=O)NCc2ccc(Cl)cc2)c2occc12	.	.	.	10.6	.	.	.	.	.
COc1cc(/C=C2\CC/C(=C\c3cc(OC)c(O)c(OC)c3)C2=O)cc(OC)c1O	50.8*	63.1*	28.7	-6.4	47.9*	-0.6	67.2*	18.4	17.1
CCc1cc(=O)oc2cc(OC(C)C(=O)N3CC[C@@]4(O)CCCC[C@H]4C3)ccc12 (stereo partly specified)	.	.	.	33.5	.	.	.	.	.
COc1ccc(Cl)cc1NC(=O)CSC1=NN2CCCC(=O)N=C2S1	-3.6	14.0	14.2	6.1	.	.	.	.	.
O=S(=O)(NC1CCCCC1Oc1ccccc1)c1ccccc1 (stereo unspecified)	-3.1	-14.8	2.9	-2.1	.	.	.	.	.
c1ccc(Nc2cc(Nc3ccccc3)[nH]n2)cc1	6.5	31.9	-46.9	5.8	.	.	.	.	.	HKDC1 act conf=-19.6
CCN(C(=O)CN1CCN(c2ccc(O)cc2)CC1)c1c(N)n(Cc2ccccc2)c(=O)[nH]c1=O	34.9*	73.1*	10.0	-3.4	1.1	-3.8	35.6	.	.
CC(=O)OCCNc1cc(SCc2ccco2)c2nonc2c1[N+](=O)[O-]	-6.4	28.6	5.7	-23.9	.	.	.	.	.
NNc1ncnc2sc3c(c12)CCC3	24.7	2.0	-102.3	-0.7	.	.	.	.	.	HKDC1 act conf=-4.8
COc1cccc(NS(=O)(=O)c2ccc(-n3cccn3)cc2)c1	1.4	-2.0	-3.6	1.1	.	.	.	.	.
SMILES	PfM18AAP inh-1	PfG6PD inh	HKDC1 inhibitor	Neddyl block	PfM18AAP inh-2	CTSL1 counter	PfG6PD confirm	Diaphorase 10uM	Diaph ctr 30uM	others
CC1(C)Cc2c(c(N3CCOCC3)nc3sc(C(=O)N4CCCCC4)c(N)c23)CO1	33.5*	68.3*	7.3	1.2	-5.8	2.4	15.1	.	.
COCCN(C(=S)Nc1c(C)cc(C)cc1C)C(C)c1cccnc1 (stereo unspecified)	49.3*	69.1*	-8.2	-1.4	9.3	-7.7	29.6	.	.
Cn1c(=O)[nH]c(=O)c2c1nc(SCCN1CCCCC1)n2CCCc1ccccc1	54.6*	76.8*	0.0	-15.2	7.5	-0.8	62.7*	6.2	-5.2
CC(C)N(Cc1ccccc1)C(=O)C1CCN(c2ncnc3c2nc2n3CCCCC2)CC1	-1.2	1.4	-2.0	-11.3	.	.	.	.	.
Cc1cc(NC(=S)NC(=O)c2ccccc2)ccc1-c1cc2ccccc2oc1=O	1.1	12.3	-47.5	-10.6	.	.	.	.	.	HKDC1 act conf=-13.8
CCN(Cc1ccccc1)C(=O)CCS(=O)(=O)c1ccc2c(c1)CCN2C(C)=O	0.0	-0.2	-8.9	0.7	.	.	.	.	.
Cc1ccc(S(=O)(=O)N2CCOCC2)cc1NC(=O)CN1CCN(c2ccc(O)cc2)CC1	34.3*	64.7*	-10.7	5.7	7.7	0.0	22.8	.	.
Cc1cc(C)n(-c2ccc(NC(=O)C3CCN(Cc4ccc(C)o4)CC3)cc2)n1	-4.3	2.5	-5.8	-2.8	.	.	.	.	.
Nc1c(C(=O)Nc2ccc(F)cc2)sc(=S)n1-c1ccccc1F	48.4*	98.8*	-9.9	-1.9	-6.0	-0.5	55.9*	12.8	7.2
CN(c1ccc(C(=O)N2CCN(Cc3ccccc3)CC2)cc1)S(=O)(=O)c1ccccc1	3.2	-8.1	-75.7	0.8	.	.	.	.	.	HKDC1 act conf=-24.2
O=C(CNC(=O)c1cccs1)NCC(=O)OCC(=O)c1ccc([N+](=O)[O-])cc1	46.2*	67.1*	14.2	-28.8	-14.6	-3.3	62.9*	3.2	-2.1
O=C(O)c1ccccc1NS(=O)(=O)c1cccc(-n2sc3ccccc3c2=O)c1	62.4*	109.5*	14.8	-60.4	49.7*	-4.4	105.2*	-12.5	-24.1
COc1ccc(/C=N/Nc2ccc([N+](=O)[O-])cc2)cc1O	48.0*	80.6*	-0.9	-63.9	9.6	7.1	13.3	.	.
Cc1ccccc1OCC(=O)NCC(=O)OCC(=O)c1ccc([N+](=O)[O-])cc1	46.3*	70.0*	-1.2	-25.1	-18.7	-10.0	51.9*	-6.8	-22.3
CCCCOC(=O)Nc1ccc(S(=O)(=O)Nc2onc(C)c2C)cc1	1.8	0.6	-7.5	-9.9	.	.	.	.	.
C/C(=N\NC(=O)c1ccc(Cl)cc1)c1ccccn1	-2.3	-21.0	-1.1	8.0	.	.	.	.	.
CCOC(=O)C1CCCN(C(=O)Cn2sc3nc(C)cc(C)c3c2=O)C1 (stereo unspecified)	59.2*	68.5*	0.8	-2.1	23.5	-3.8	51.7*	-18.1	-20.4
